Article PMC11127568 (ACS infectious diseases, 2024)
Like-named read-outs stand apart in the source and are kept apart here.

Assays:
B. duncani [1] = experiment: microbe, parasite or virus in culture; format: cell-based, Babesia duncani (WA1); settings: read-out: IC50 B. duncani
[2] = system: human cell lines (HeLa, HepG2, HEK, and HCT116); experiment: Drug cytotoxicity evaluation; format: cell-based; settings: 48 h, read-out: IC50 Human cell lines
B. duncani [3] = experiment: In vitro drug-drug interaction with atovaquone by isobologram analysis; format: cell-based, Babesia duncani; settings: combination with atovaquone; for Mode of Interaction: isobologram analysis
Procedure, shortened: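 B. duncani WA1 grown in A+ human RBCs, DMEM/F12, 5% hematocrit. […] SYBR Green I lysis read-out (ex 497/em 520 nm). FIC50 = IC50 in combination/IC50 alone, summed; ΣFIC50 <0.8 synergy, 0.8–<1.4 additive, ≥1.4 antagonism. ≥2 independent experiments, triplicates.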

B. duncani [4] = experiment: In vivo efficacy in B. duncani lethal infection model in C3H/HeJ mice; design: species or system mouse (C3H/HeJ); settings: for Survival after monotherapy: lethal B. duncani infection, 10 mg/kg oral daily DPI 3 to 7
Procedure, shortened: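 Female C3H/HeJ mice (6 weeks, 5 per group) were infected intravenously with 1×10³ B. duncani WA1-infected RBCs. Oral gavage was given daily on DPI 3–7 with 100 μl PEG 400 vehicle or test compound at 10 mg/kg. Parasitemia came from Giemsa-stained thin blood smears, with at least 3000 RBCs counted, followed to DPI 84. Survival by Kaplan-Meier.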

B. microti = experiment: In vivo efficacy in B. microti chronic infection model in CB.17/SCID mice; design: species or system mouse (CB.17/SCID); settings: SCID mice, 10 mg/kg oral
[5] = B. duncani, 10 mg/kg oral DPI 3 to 7

O=C1C(O)=C([C@H]2CC[C@H](c3ccc(Cl)cc3)CC2)C(=O)c2ccccc21 [Atovaquone, reference compound]
IC50 (B. duncani [1]; Babesia duncani, Erythrocyte, in Homo sapiens, 62 h): 72 ± 6 nM | IC50 [2]: 5 µM

COc1cc2[nH]c(C)c(-c3ccc(-c4ccc(OC(F)(F)F)cc4)cc3)c(=O)c2cc1Cl [ELQ-596]
Mode of Interaction (B. duncani [3]): additive (0.8 ≤ ΣFIC50 < 1.4 = additive) | IC50 (B. duncani [1]): 32 ± 4.9 nM

CCOC(=O)OCOc1c(-c2ccc(-c3ccc(OC(F)(F)F)cc3)cc2)c(C)nc2cc(OC)c(Cl)cc12 [ELQ-598]
Mode of Interaction (B. duncani [3]): additive (0.8 ≤ ΣFIC50 < 1.4 = additive) | IC50 (B. duncani [1]): 37 ± 2.2 nM | Parasites on Giemsa-stained thin-blood smears on monitoring until DPI 84 (B. duncani [4]; [5]): no parasites could be detected | Survival after monotherapy (B. duncani [4]): survival of these mice for the duration of study

COc1cc2[nH]c(C)c(-c3ccc(-c4ccc(OC(F)(F)F)cc4)cc3)c(=O)c2cc1F [ELQ-650]
Mode of Interaction (B. duncani [3]): additive (0.8 ≤ ΣFIC50 < 1.4 = additive) | IC50 (B. duncani [1]): 22 ± 4.9 nM

CCOC(=O)OCOc1c(-c2ccc(-c3ccc(OC(F)(F)F)cc3)cc2)c(C)nc2cc(OC)c(F)cc12 [ELQ-672]
Mean FIC value (Σ FIC50) (B. duncani [3]; B. duncani in human red blood cells, fixed ratio method): 0.5 | Mode of Interaction (B. duncani [3]): synergistic | IC50 (B. duncani [1]): 57 ± 18 nM | Day parasites emerged (B. microti; vehicle DPI 17): 21 DPI | Day peak parasitemia reached (B. microti; vehicle DPI 21): 31 DPI | Day parasites emerged (B. duncani [4]; [5]): 16 DPI | Parasitemia at DPI 19 (B. duncani [4]; [5]): 8% | Survival after monotherapy (B. duncani [4]): animals ultimately succumbing to infection
